Experimental data taken from ChEMBL document CHEMBL2311397, “Design and synthesis of cyclopropylamide analogues of combretastatin-A4 as novel microtubule-stabilizing agents” (J Med Chem, 2013).

Key:
[1] = biological target: T1, Tubulin (Homo sapiens) (UniProt P68371+Q9H4B7+P0DPH7+P68366+Q13509+Q71U36+P04350+Q3ZCM7+P07437+P68363+Q9BQE3+Q6PEY2+Q13885+Q9BVA1+Q9BUF5); assay: Activation of tubulin (unknown origin) polymerization at 10 uM; format: protein-complex assay
In short: (§1)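 Purified brain tubulin (kit), final 3.0 mg/mL, in 80.0 mM PIPES sesquisodium pH 6.9, 2.0 mM MgCl2, 0.5 mM EGTA, 1 mM GTP, 10.2% glycerol; components prewarmed to 37 °C, reaction started by adding tubulin. A340 read each minute for 1 h. Single-point % stimulation used 10 μM compound; EC50 from 3.75, 7.5, 15, 30, 60 μM.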

[2] = test system: K562; assay: Cytotoxicity against human K562 cells after 48 hrs by MTT assay; format: functional, cell-based
In short: (§2)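 Log-phase cells (40000–50000 cells/mL) grown in DMEM with 10% fetal calf serum (5% CO2, 37 °C) and exposed 48 h to five concentrations, 3–5 replicates. Read-out was MTT with absorbance at 570 nm; IC50 reported as mean ± SD of three independent experiments. Resistant A549 and HeLa sublines were made by stepwise paclitaxel selection; resistance index = IC50(resistant)/IC50(sensitive).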

[3] = biological target: Tubulin; assay: (§3) Activation of tubulin (unknown origin) polymerization; format: protein-complex assay, Homo sapiens; in short: as §1
[4] = test system: A549; assay: Cytotoxicity against paclitaxel-resistant human A549 cells after 48 hrs by MTT assay; format: functional, cell-based; conditions: A549, 48 h; in short: as §2
[5] = test system: Mus musculus; assay: Toxicity in human A549 cells xenografted BALB/c nude mouse assessed as change in body weight at 30 mg/kg, ig; format: organism-based; parameters: dose 30 mg/kg, route intragastric; conditions: in vivo, po
In short: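 Male BALB/c nude mice, 5 weeks old (18–20 g), implanted subcutaneously in the right armpit with A549 tumor fragments (3 mm3). On day 13, at 100–200 mm3, daily intragastric dosing began: 100 or 500 mg/kg test compound, or 30 mg/kg paclitaxel, in Tween-80 diluted with saline. Vehicle given ip. Tumor volume and body weight followed; n = 6; inhibition rate at day 16.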

[6] = test system: SW480; assay: Cytotoxicity against human SW480 cells after 48 hrs by MTT assay; format: functional, cell-based; in short: as §2
[7] = test system: A549; assay: Cytotoxicity against human A549 cells after 48 hrs by MTT assay; format: functional, cell-based; in short: as §2
[8] = Cytotoxicity against human QGY cells after 48 hrs by MTT assay; format: functional, cell-based; in short: as §2
[9] = test system: HeLa; assay: Cytotoxicity against human HeLa cells after 48 hrs by MTT assay; format: functional, cell-based; in short: as §2
[10] = biological target: T1, Tubulin (Homo sapiens); assay: as §3; format: protein-complex assay; in short: as §1

SMILES	Activity [1] [%]	IC50 ([2]; Homo sapiens, K562, 48 h) [µM]	IC50 ([6]; Homo sapiens, SW480, 48 h) [µM]	IC50 ([7]; Homo sapiens, A549, 48 h) [µM]	IC50 ([8]; Homo sapiens, QGY, 48 h) [µM]	IC50 ([9]; Homo sapiens, HeLa, 48 h) [µM]	other results
CCOC(=O)C1(C(=O)NCCc2ccc(F)cc2)CC1c1cc(OC)c(OC)c(OC)c1 (cis isomer)	40.8	–	–	–	–	–	–
CCOC(=O)C1(C(=O)Nc2ccc(F)cc2)CC1c1cc(OC)c(OC)c(OC)c1 (trans isomer)	7.9	–	–	–	–	–	–
CCOC(=O)C1(C(=O)Nc2cccc(Cl)c2)CC1c1cc(OC)c(OC)c(OC)c1 (stereo in doubt; cis)	50	–	–	–	–	–	–
CCOC(=O)C1(C(=O)Nc2cccc(Cl)c2)CC1c1cc(OC)c(OC)c(OC)c1 (stereo in doubt; trans)	–	–	–	–	–	–	IC50 ([9]; hela): > 100 µM; IC50 ([2]; k562): > 100 µM; IC50 ([6]; sw480): 28.7 µM; IC50 ([7]; a549): 45.2 µM; IC50 ([8]; qgy): > 100 µM
CCOC(=O)C1(C(=O)NCc2ccc(C)cc2)CC1c1cc(OC)c(OC)c(OC)c1 (cis isomer)	–	> 100	–	18.7	–	33.2	IC50 ([6]; sw480): 29 µM; IC50 ([8]; qgy): > 100 µM
COc1ccc(/C=C\c2cc(OC)c(OC)c(OC)c2)cc1O [COMBRETASTATIN A4]	–	0.0048	0.0182	0.0056	0.0265	0.0021	–
CCOC(=O)C1(C(=O)Nc2ccccc2Cl)CC1c1cc(OC)c(OC)c(OC)c1 (stereo in doubt; trans)	–	–	–	–	–	–	IC50 ([9]; hela): 76.4 µM; IC50 ([2]; k562): 14.2 µM; IC50 ([6]; sw480): 66.7 µM; IC50 ([7]; a549): 18.5 µM; IC50 ([8]; qgy): 48.8 µM

Now from value to compound, other results behind:

Activity [1] [%]	SMILES	IC50 ([2]; Homo sapiens, K562, 48 h) [µM]	IC50 ([6]; Homo sapiens, SW480, 48 h) [µM]	IC50 ([7]; Homo sapiens, A549, 48 h) [µM]	IC50 ([8]; Homo sapiens, QGY, 48 h) [µM]	IC50 ([9]; Homo sapiens, HeLa, 48 h) [µM]	other results
245	CC(=O)O[C@H]1C(=O)[C@@]2(C)[C@H]([C@H](OC(=O)c3ccccc3)[C@]3(O)C[C@H](OC(=O)[C@H](O)[C@@H](NC(=O)c4ccccc4)c4ccccc4)C(C)=C1C3(C)C)[C@]1(OC(C)=O)CO[C@@H]1C[C@@H]2O [PACLITAXEL]	0.0157	0.0121	0.0082	0.0113	–	EC50 [3]: 1.23 µM; IC50 [4]: 1.04 µM; Activity [5]: Toxic
50	CCOC(=O)C1(C(=O)NCc2ccc(OC)cc2)CC1c1cc(OC)c(OC)c(OC)c1 (trans isomer)	–	–	–	–	–	–
23.2	CCOC(=O)C1(C(=O)Nc2ccccc2)CC1c1cc(OC)c(OC)c(OC)c1 (cis isomer)	–	–	–	–	–	–
28.6	CCOC(=O)[C@]1(C(=O)Nc2ccccc2Cl)C[C@H]1c1cc(OC)c(OC)c(OC)c1	20.7	25.6	13.4	28	42.4	EC50 [3]: 16.9 µM
31.5	COc1cc([C@@H]2C[C@]2(CO)C(=O)Nc2ccccc2)cc(OC)c1OC	> 100	33.3	24.1	51.3	32	EC50 [3]: 14.3 µM
79.3	CCOC(=O)[C@]1(C(=O)NCc2ccc(C)cc2)C[C@H]1c1cc(OC)c(OC)c(OC)c1	> 100	36.4	13.3	32.1	28.5	EC50 [3]: 5.83 µM; Activity [10]: Dose-dependent effect
25	CCOC(=O)C1(C(=O)Nc2ccc(OC)cc2)CC1c1cc(OC)c(OC)c(OC)c1 (cis isomer)	–	–	–	–	–	–
